Measured values from paper PMC3981972 (Molecular cancer therapeutics, 2014).

Key:
[1] = test system: HT1080 cells; test: Live cell imaging of subcellular uptake and wash-out kinetics; format: cell-based
How it was run: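 HT1080 cells grown in DMEM with non-essential amino acids, 10% FBS and 1% penicillin-streptomycin, then imaged live in glass coverslip-bottom dishes on an inverted deconvolution microscope (40x objective, 37°C, 5% CO2). Prewarmed fluorescent probe was added to 1 μM, with images every second. Cells were then washed twice into drug-free medium. Nuclear and nucleolar regions of interest were fitted to uptake and clearance curves.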

[2] = Mouse plasma clearance of fluorescent probes after intravenous injection; format: in vivo; settings: 75 nmol i.v., biexponential fit
How it was run: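 Nude mice (6–8 weeks) with HT-1080 tumours in dorsal skin window chambers, under 1–2% isoflurane. Vessels labelled with Angiosense-750 or Pacific Blue–dextran. 75 nmol probe in 1:1 dimethylacetamide:solutol plus PBS, sonicated, given by tail-vein catheter during time-lapse intravital imaging (scans every 10 s). Plasma signal taken from intravascular regions of interest and fitted to biexponential decay.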

[3] = Plasma protein binding by rapid equilibrium dialysis; format: in vitro ADME; settings: 10 μM in mouse serum, 37°C, 4 hours
How it was run: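 Probe equilibrated in mouse serum against PBS on a shaker. Both compartments then adjusted with plasma or PBS to a 50:50 PBS:plasma final matrix to even out fluorescence effects. Fluorescence read on a plate reader to give the bound fraction.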

[4] = test system: tumor blood vessels of HT-1080 xenografts; settings: previous observations; cited from earlier work

Question: For `Cc1cc(C)n2c1C=C1C=CC(CCC(=O)N3CCN(C(=O)c4cc(Cc5n[nH]c(=O)c6ccccc56)ccc4F)CC3)=[N+]1[B-]2(F)F` [olaparib-BODIPY FL], which “Washing time to remove non-specific ER staining” value ([1]; HT1080 cells after 1 μM incubation, washed with fresh media) is on record?
Answer: Its value is “Within five minutes”.

Question: And the Cellular uptake half-life ([1]; HT1080 cells, 1 μM)?
Answer: Its Cellular uptake half-life is 1.18 min.

Question: What about the “Mouse plasma clearance t1/2,alpha” value [2] of the same compound?
Answer: The value was 5.16 min.

Question: And the “Mouse plasma clearance t1/2,beta” value [2]?
Answer: Its value is 85.7 min.

Question: And the C0 ([2]; read-out: Mouse plasma clearance C0)?
Answer: The C0 was 7 µM.

Question: What about the “Mouse plasma protein binding” value [3] of the same compound?
Answer: The value was 99.23% (+/− 0.11%).

Question: And the “Vascular permeability in tumor vessels versus mouse ear vessels” value [4]?
Answer: Its value is “the same in tumor vessels and mouse ear vessels”.
